OX1R antag-1 – OX1R (human) antagonism; O43613; OX1R-expressing cells, FRET antagonist read-out; inhibition, % at 6.6 µM; 330,000 compounds, 1.8% hits; in the data active means inhibition mostly above about 38%, no sharp cut-off; inactive means mostly below about 40%;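 further: 0% = agonist challenge alone and 100% = reference antagonist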
Target sequence (O43613 whole entry, looked up): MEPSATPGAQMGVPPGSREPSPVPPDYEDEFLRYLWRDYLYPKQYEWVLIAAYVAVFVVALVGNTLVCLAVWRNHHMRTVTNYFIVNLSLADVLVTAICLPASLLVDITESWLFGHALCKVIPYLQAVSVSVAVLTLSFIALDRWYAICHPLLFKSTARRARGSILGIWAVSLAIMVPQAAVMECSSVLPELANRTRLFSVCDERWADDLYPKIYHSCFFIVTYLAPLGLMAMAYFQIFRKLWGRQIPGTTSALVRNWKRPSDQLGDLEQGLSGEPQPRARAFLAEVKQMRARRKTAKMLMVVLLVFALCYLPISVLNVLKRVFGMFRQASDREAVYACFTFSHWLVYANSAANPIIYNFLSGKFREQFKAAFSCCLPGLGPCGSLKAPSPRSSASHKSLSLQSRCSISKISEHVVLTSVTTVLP
OX1R antag-2 – blocks the human orexin 1 receptor. CHO/OX1R cells, Fluo-8 calcium fluorescence, orexin A. inhibition, % at 5 µM. 330,000 compounds, 0.43% hits;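 active means inhibition above its plate's threshold, mean inhibition of all tested compounds on the plate plus 3 SD, cut at about 37% in these data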;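 further: 0% = orexin A challenge wells and 100% = SB-334867-A antagonist wells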
TAAR1 agonist – agonists of human TAAR1; AID 624467; CHO RD-HGA16 TAAR1, Fluo-8 calcium fluorescence; vehicle wells 0%, saturating PEA agonist 100%; Q96RJ0; activation, % at 3 µM; 360,000 compounds, 0.99% hits;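 active means activation above the mean activation of all test compounds in the run plus 3 SD, cut at about 38% in these data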
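System: CHO RD-HGA16 cells carrying human TAAR1 plus Gα16; Incubation: 17-24 h seeding, 75 min 37 °C dye, 30 min RT; Measured by: Fluo-8 fluorescence, 5 s baseline then 140 s kinetic read; Control set: DMSO and PEA EC100; Replication: single well for each compound.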
CHO parental Ca – counter-screen: ATP calcium response change in parental CHO cells; parental CHO-K1, ATP-induced calcium, Fluo-8 fluorescence; inhibition, % at 5.6 µM; 330,000 compounds, 0.63% hits; AID 463079;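 active means inhibition above that plate's mean sample inhibition plus 3 SD, cut at about 26% in these data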;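 further: 0% = ATP-challenged DMSO wells and 100% = DMSO wells without ATP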
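Assay system – parental CHO cells · Reagent – ATP stimulus · Detection – intracellular calcium via Fluo-8 no-wash fluorescent dye · Evaluation – percent inhibition of ATP-evoked calcium rise, normalized to controls · Controls – ATP wells versus no-ATP DMSO wells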
NTR1 ag – NTR1 (human) agonism | NTR1-U2OS beta-arrestin-GFP spot imaging, agonist mode | activation, % at 20 µM | 330,000 compounds, 0.17% hits | AID 493036;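 active means activation at or above 40% of the spot to cytoplasm intensity ratio, with at least 20 cells analyzed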;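 further: 0% = DMSO without peptide and 100% = 100 nM NTR1 peptide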
TAAR1 antag – antagonists of human TAAR1 | Q96RJ0 | CHO RD-HGA16 TAAR1, Fluo-8 calcium fluorescence, antagonist | inhibition, % at 3 µM | 360,000 compounds, 1.5% hits;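 active means inhibition above a per-plate cutoff, the mean inhibition of test compounds on that plate plus 3 SD, cut at about 49% in these data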;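 further: 0% = DMSO plus EC80 beta-PEA response and 100% = DMSO alone without agonist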
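Test system – hTAAR1-expressing CHO RD-HGA16 cells, Gα16-coupled · Reagent – β-PEA at EC80 concentration, post-compound challenge · Compound dosing – 3 µM, single point · Timing – 140 s kinetic read after compound, 140 s after agonist · Detection – Fluo-8 intracellular calcium dye fluorescence, real-time kinetic reads · Control set – DMSO and EC80 PEA controls · Repeats – n of 1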
Active calls of the source: *; . = no result shown. Shown are actives, neighbours in structure and some others; about 4% of the full set was active somewhere.

SMILES	OX1R antag-1	OX1R antag-2	TAAR1 agonist	CHO parental Ca	NTR1 ag	TAAR1 antag
Cc1ccccc1Nc1nc(N)nc(CSc2nc3ccccc3c(=O)n2C)n1	2.2	-28.3	13.2	-15.8	11.7	59.3*
COC(=O)c1ccc(NC(=O)CSc2ccccn2)cc1	4.2	-12.6	2.4	0.4	-0.9	5.6
COC(=O)CNc1nc(-c2cccnc2)nc2ccccc12	25.0	-15.2	5.3	-6.9	-3.0	7.1
CCCN1C(=O)/C(=C/c2c(NCCCOCC)nc3c(C)cccn3c2=O)SC1=S	.	.	8.7	.	.	-4.3
N#CCN1C(=S)N=C(Nc2cccc(Cl)c2)C12CCCCC2	42.5	-10.7	12.3	47.1*	-1.1	-6.4
Cc1cc(C(C)(C)C)oc1C(=O)N(CC(=O)NC1CCCC1)c1c(C)cccc1C	77.0*	42.5*	12.3	45.7*	14.7	30.0
O=C(O)CCC(=O)Nc1ccc(-n2ccc(C(F)(F)F)n2)cc1	5.4	-5.0	1.8	-13.7	0.9	-2.8
CCC(C)(C)NC(=O)CN(Cc1ccc(OC)cc1)C(=O)CCC(=O)Nc1nccs1	9.9	-25.1	3.7	-12.1	-1.1	-3.5
COc1ccc(N(CC(=O)NCc2ccccc2C)S(=O)(=O)c2ccccc2[N+](=O)[O-])c(OC)c1	63.9*	14.4	5.2	-16.8	1.2	21.9
S=C1NC2=C(CCC/C2=C\c2ccccc2)C(c2ccccc2)N1 (stereo not drawn)	10.1	-9.6	0.1	-15.1	0.2	-29.2
O=C(NCc1ccccc1)[C@H]1CCCN1C(=O)[C@H]1CCCN1C(=O)c1ccc(Cl)cc1	.	.	0.6	.	.	-11.8
CCNC(=O)N1CCN(c2ccc(N3CCN(C(=O)NCC)[C@@H](C)C3)c(C)c2)[C@@H](C)C1	.	.	0.0	.	.	-9.1
CSc1nccn1CC(=O)Nc1ccc(F)cc1	6.7	-11.8	1.8	40.8*	0.8	8.3
O=C(CCN1C(=O)/C(=C\c2ccccc2)SC1=S)NNC(=O)c1ccccc1O	64.0*	9.9	7.9	2.6	2.7	-18.9
COc1cc(OC)c(NC(=O)c2csc(C)c2)cc1Cl	1.5	-1.2	-1.7	-6.8	0.5	-14.9
COc1ccc(NC(=O)CCSc2cc(C)c3ccccc3n2)cc1	21.0	-13.6	-5.1	-27.4	2.6	-15.4
COC(=O)C1=C(C)N(Cc2ccc(C(F)(F)F)cc2)C(=NCc2cccc(C(F)(F)F)c2)NC1c1ccccc1C(F)(F)F (stereo not drawn)	.	.	0.3	.	.	-19.4
Cc1ccc(S(=O)(=O)c2nc(-c3ccco3)oc2SC(C)C)cc1	10.9	-26.9	1.7	-0.8	1.5	-10.7
Oc1ccc2ccccc2c1C=Nc1ccc(N2CCOCC2)cc1	50.7*	5.0	21.1	-4.8	1.7	24.7
O=C(O)c1cc(O)c2c(c1)[C@H]([C@H]1c3cc(C(=O)O)cc(O)c3C(=O)c3c(O[C@@H]4O[C@H](CO)[C@@H](O)[C@H](O)[C@H]4O)cccc31)c1cccc(OC3O[C@H](CO)[C@@H](O)[C@H](O)[C@H]3O)c1C2=O (stereo partly drawn)	43.3	13.7	0.4	2.4	-1.8	-21.4
COc1cccc(CC(=O)Nc2nc(-c3ccc(F)c(F)c3)cs2)c1	8.2	-20.5	3.9	-9.9	4.0	52.1*
CCCC1=NN(C(=O)C(=O)Nc2ccc(Br)cc2)C(O)(C(F)(F)F)C1 (stereo not drawn)	50.2*	-11.6	7.7	-2.5	1.4	10.4
Cc1ccccc1C(=O)N1CCN(C(=O)C(=O)c2cccc(C(F)(F)F)c2)CC1	.	.	1.9	.	.	-8.4
Cc1cccc(N=Nc2ccc(O)c3ncccc23)c1	24.4	47.8*	30.1	67.7*	2.2	76.4*
CCOc1ncccc1C(=O)Nc1nnc(C)s1	14.5	1.4	0.9	-13.0	-0.3	-7.5
SMILES	OX1R antag-1	OX1R antag-2	TAAR1 agonist	CHO parental Ca	NTR1 ag	TAAR1 antag
OCC[C@@H]1C[C@H](O)[C@@H](O)[C@@]2(OCCc3cc(C(F)(F)F)ccc32)O1	.	.	4.4	.	.	18.8
C=CCNc1ccc2c(c1)OC[C@@H](CC(C)C)NS2(=O)=O	.	.	-2.2	.	.	2.9
COc1ccc(CCC(=O)Nc2ccc(Cl)c(S(=O)(=O)N3CCCC3)c2)cc1	25.8	35.5	-0.1	52.6*	2.2	3.7
CC1(C)CC(=O)C2=C(C1)N=C1c3ccccc3C(=O)C1C2c1ccc(Cl)cc1 (stereo not drawn)	95.6*	19.0	27.8	-18.2	7.2	24.3
COc1cccc(NC(=O)Nc2nc(-c3ccc(OC)c(OC)c3)cs2)c1	71.5*	73.3*	28.3	71.4*	0.4	82.3*
CN(CC(=O)Nc1ccccc1Br)C(=O)COc1ccc2ccccc2c1	40.8*	1.2	9.7	-16.1	2.4	-14.0
COC(=O)C1CCN(C(=O)c2cc(-c3ccc(Cl)s3)nc3ccccc23)CC1	0.9	14.2	9.4	2.1	3.2	56.6*
Cc1nnc(N/N=C\c2ccc(-c3ccccc3[N+](=O)[O-])o2)n1N	56.2*	-12.7	1.7	-5.2	.	-0.7
CC(Cc1cccs1)NC(=S)Nc1ccc(Cl)c(Cl)c1 (stereo not drawn)	24.7	-9.1	16.2	-10.9	1.6	14.6
CC1CCCN(S(=O)(=O)c2cc(C(=O)NCCc3ccc(S(N)(=O)=O)cc3)ccc2Cl)C1 (stereo not drawn)	.	.	15.6	.	.	49.6*
CCOC(=O)c1sc(NC(=O)CCN2C(=O)C3CCCCC3C2=O)cc1C (stereo not drawn)	8.7	-30.2	6.4	-26.2	-0.7	49.0*
COc1cc(OC)cc(C(=O)N=c2sc3ccccc3n2C)c1	60.1	-15.0	0.5	-14.0	4.3	16.9
Cc1ccc(C)c(N=Nc2ccc(O)c3ncccc23)c1	15.0	20.6	3.1	37.3*	1.1	3.2
CCC1CCCCN1CCCNC(=O)Cn1cnc2sc(C)c(S(=O)(=O)N3CC(C)CC(C)C3)c2c1=O (stereo not drawn)	4.7	-8.4	.	-22.6	-1.7	.
NS(=O)(=O)c1c(Sc2ccccc2C(=O)O)ccc2ccccc12	4.8	-9.9	2.1	2.6	4.4	2.2
COc1ccc(-c2c(C(=O)c3ccccc3)[nH]c(N)c2C(=O)NCCc2c[nH]c3ccccc23)cc1	.	.	3.6	.	.	22.9
Cc1cc(CSc2ccccc2)ccc1NC(=O)c1cccc([N+](=O)[O-])c1	26.6	-3.3	6.3	-1.8	4.6	49.1*
COc1ccccc1N1CCN(C(=O)c2oc3ccccc3c2C)CC1	.	.	0.9	.	.	2.0
